Results taken from PubChem BioAssay.
Calls of active or inactive are those of the source.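 Rule for the calls: active = growth inhibition above 25% in both replicates, a cutoff set 3 SD above the mean; inconclusive = above 25% in only one replicate; inactive = the rest.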

assay: S. cerevisiae growth inhibition in permissive medium (OD615), pilot counter-assay for S. cerevisiae lifespan shortening project, permissive growth control (AID 705); settings: OD615, 24 h, at 10 µM, active compounds read high
In short: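 assay system = Saccharomyces cerevisiae strain carrying genetically modified DeaD replicative-lifespan system | medium = SC raffinose/galactose permissive medium | dosing = 10 µM single dose, 0.25% DMSO | schedule = 24 h compound exposure at 30 °C after 4 h pre-growth | measured by = OD at 615 nm | read-out basis = growth inhibition from lowered OD615 after 24 h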

| Structure (SMILES) | growth inhibition |
| --- | --- |
| COc1cc2c(cc1OC)C(C(=O)NC1CC1)C1c3ccccc3CCN1C2=O (stereo unspecified) | -17.8% (inactive) |
| CCSc1nnc(Cn2c(=O)sc3ccccc32)n1C | -8.03% (inactive) |
| COC(=O)c1ccc(N2C(=O)CC(Sc3n[nH]c(C)n3)C2=O)cc1 (stereo unspecified) | 38.2% (active) |
| Cc1ccc(-c2noc(CSc3nnnn3-c3ccccc3)n2)cc1 | -16.9% (inactive) |
| CC(=O)c1cccc(NC(=O)c2cc(C(C)C)on2)c1 | -14.6% (inactive) |
| COc1ccc(CNC(=O)c2cc3c(C)nc4ccccc4c3o2)c(OC)c1 | -10.6% (inactive) |
| CCn1cc(S(=O)(=O)CC(=O)Nc2ccc(C)cc2)c2ccccc21 | 0.74% (inactive) |
| COc1ccc(S(=O)(=O)NCCN2CCOCC2)c2ccccc12 | -1.53% (inactive) |
| Cn1c(=O)c2c(nc(NCCc3ccccc3)n2Cc2ccc(F)cc2)n(C)c1=O | -4.81% (inactive) |
| O=C(NCCc1cn2ccsc2n1)c1cccs1 | -14.1% (inactive) |
| Cc1ccc2oc(=O)c3cnn(CC(=O)N(CCCN4CCOCC4)Cc4ccco4)c3c2c1 | -16.5% (inactive) |
| Cc1ccccc1-c1noc(-c2cccs2)n1 | 8.34% (inactive) |
| Cc1cc(S(=O)(=O)N2CCN(Cc3ccccc3)CC2)c(C)s1 | -11.6% (inactive) |
| COc1ccc(OC)c(NC(=O)C2CCCN(S(=O)(=O)c3cccc4cccnc34)C2)c1 (stereo unspecified) | -12.7% (inactive) |
| CCC(C)N1C(=O)CCC1C(=O)NCc1ccc2c(c1)OCO2 (stereo unspecified) | -0.51% (inactive) |
| O=C(CCCOc1ccccc1)NCC1CCCO1 (stereo unspecified) | -3.87% (inactive) |
